For assay [1], the system named is Staphylococcus aureus. Put plainly: Antibacterial activity against Staphylococcus aureus after 24 hrs by serial dilution method. The class given is functional.
The test system of assay [2] is Bacillus subtilis. Put plainly: Antibacterial activity against Bacillus subtilis after 24 hrs by serial dilution method. The class given is functional.
The test system of assay [3] is Escherichia coli. Put plainly: Antibacterial activity against Escherichia coli after 24 hrs by serial dilution method. The class given is functional.
Assay [4] has as its system Candida albicans. Put plainly: Antifungal activity against Candida albicans after 48 hrs by serial dilution method. The class given is functional. In outline:
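Serial compound dilutions in Sabouraud dextrose broth (tube dilution), incubated 37 °C for 48 h. MIC was read as the lowest concentration with no growth.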

In assay [5] the test system is Aspergillus niger. The assay can be described thus: Antifungal activity against Aspergillus niger after 7 days by serial dilution method. In kind it is functional.
For assay [6], the system named is Feline coronavirus. The assay can be described thus: Antiviral activity against Feline caronavirus infected in […] cells assessed as inhibition of virus-induced cytopathic effect after 3 days by MTS assay. In kind it is functional, organism-based. In outline:
(§1)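 Confluent cell monolayers were infected with 100 CCID50 of virus and allowed 2 h adsorption at 37 °C. Virus was then removed and serial compound dilutions were added. Cultures were incubated at 37 °C for 3 days, until CPE was complete in the untreated virus control. EC50 was the concentration giving 50% inhibition of virus-induced CPE, by visual score or by MTS formazan cell viability.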

Assay [7] relates to Felid alphaherpesvirus 1. The assay can be described thus: Antiviral activity against Feline herpesvirus 1 infected in […] cells assessed as inhibition of virus-induced cytopathic effect after 3 days by MTS assay. The class given is functional, organism-based. In outline:
as §1

Assay [8] deals with Human alphaherpesvirus 1. Put plainly: Antiviral activity against Herpes simplex virus 1 KOS infected in human HEL cells assessed as inhibition of virus-induced cytopathic effect after 3 days by MTS assay. The class given is functional, organism-based. The gist of the method:
as §1

Assay [9] concerns Human alphaherpesvirus 2. Put plainly: Antiviral activity against Herpes simplex virus 2 G infected in human HEL cells assessed as inhibition of virus-induced cytopathic effect after 3 days by MTS assay. The class given is functional, organism-based. Conditions: strain G. In outline: as §1
The subject of assay [10] is Vaccinia virus. The assay can be described thus: Antiviral activity against Vaccinia virus infected in human HEL cells assessed as inhibition of virus-induced cytopathic effect after 3 days by MTS assay. In kind it is functional, organism-based. As to conditions: Orthopoxvirus vaccinia. The gist of the method:
as §1

Assay [11] deals with Human alphaherpesvirus 1. The assay can be described thus: Antiviral activity against acyclovir-resistant […] kinase-deficient HSV1 KOS infected in human HEL cells assessed as inhibition of virus-induced cytopathic effect after 3 days by MTS assay. In kind it is functional, organism-based. The gist of the method:
as §1

The test system of assay [12] is Vesicular stomatitis virus. The assay can be described thus: Antiviral activity against VSV infected in human HEL cells assessed as inhibition of virus-induced cytopathic effect after 3 days by MTS assay. In kind it is functional, organism-based. In outline: as §1
The subject of assay [13] is Influenza A virus. Put plainly: Antiviral activity against influenza A virus H1N1 infected in MDCK cells assessed as inhibition of virus-induced cytopathic effect after 3 days by MTS assay. The class given is functional, organism-based. The gist of the method:
as §1

Assay [14] relates to Influenza A virus. Put plainly: Antiviral activity against influenza A virus H3N2 infected in MDCK cells assessed as inhibition of virus-induced cytopathic effect after 3 days by MTS assay. In kind it is functional, organism-based. The gist of the method:
as §1

The test system of assay [15] is Influenza B virus. Put plainly: Antiviral activity against influenza B virus infected in MDCK cells assessed as inhibition of virus-induced cytopathic effect after 3 days by MTS assay. In kind it is functional, organism-based. The gist of the method: as §1
Assay [16] relates to Human respirovirus 3. The assay can be described thus: Antiviral activity against Parainfluenza 3 virus infected in african green monkey Vero cells assessed as inhibition of virus-induced cytopathic effect after 3 days by MTS assay. The class given is functional, organism-based. The gist of the method: as §1
Assay [17] relates to Mammalian orthoreovirus 1. Put plainly: Antiviral activity against Reovirus 1 infected in african green monkey Vero cells assessed as inhibition of virus-induced cytopathic effect after 3 days by MTS assay. In kind it is functional, organism-based. In outline:
as §1

The subject of assay [18] is Sindbis virus. The assay can be described thus: Antiviral activity against Simbidis virus infected in african green monkey Vero cells assessed as inhibition of virus-induced cytopathic effect after 3 days by MTS assay. The class given is functional, organism-based. The gist of the method: as §1
The test system of assay [19] is Coxsackievirus B4. Put plainly: Antiviral activity against Coxsackie virus B4 infected in african green monkey Vero cells assessed as inhibition of virus-induced cytopathic effect after 3 days by MTS assay. The class given is functional, organism-based. In outline:
as §1

In assay [20] the test system is Punta Toro virus. Put plainly: Antiviral activity against Punta toro virus infected in african green monkey Vero cells assessed as inhibition of virus-induced cytopathic effect after 3 days by MTS assay. The class given is functional, organism-based. In outline: as §1

Consider seven compounds from ChEMBL document CHEMBL1177846, “Benzylidene/2-chlorobenzylidene hydrazides: synthesis, antimicrobial activity, QSAR studies and antiviral evaluation” (Eur J Med Chem, 2010).

Active and inactive are the calls of the source. No cut-off for these calls is given here.

On to `CCCCCCCCCCCCCCCCCC(=O)N/N=C/c1ccccc1Cl`, for which the entries for the “-logMIC” value in assay [1], in assay [2] and in [5] were 1.53, 1.53 and 1.29, respectively. In addition, the MBC was more than 0.119 uM/ml in assay [1], 0.029 uM/ml in assay [2] and more than 0.119 uM/ml in assay [3]. The results for the MFC in [4] and in [5] were more than 0.119 uM/ml and 0.059 uM/ml, respectively. The inhibition result in assay [6], in [7], in assay [8], in [9], in assay [10] and in assay [11] was “inactive” throughout. Besides, the inhibition entry in [12], in assay [13], in assay [14], in [15], in [16] and in [17] was “inactive” throughout. Besides, the inhibition entry in [18], in [19] and in [20] was “inactive” in each case.

For `O=C(N/N=C/c1ccccc1Cl)c1cc([N+](=O)[O-])cc([N+](=O)[O-])c1`, the MBC in assay [1] was more than 0.13 uM/ml; in assay [2], 0.065 uM/ml; in assay [3], more than 0.13 uM/ml. Moreover, the entries for the “-logMIC” value in assay [4] and in assay [5] were 2.05 and 1.6, respectively. For the same compound, the MFC in assay [4] and in assay [5] was more than 0.13 uM/ml throughout. Also, the inhibition result in assay [6], in [7], in [8], in assay [9], in assay [10] and in assay [11] was “inactive” each time. Also, the inhibition result in assay [12], in [13], in assay [14], in assay [15], in assay [16] and in assay [17] was “inactive” in each case. For the same compound, the inhibition result in assay [18], in assay [19] and in assay [20] was “inactive” in each case.

As for `C/C=C/C=C/C(=O)N/N=C/c1ccccc1`, the MBC in assay [1] is reported as more than 0.233 uM/ml; in [2] it was more than 0.233 uM/ml; in assay [3] it was 0.058 uM/ml. The “-logMIC” value in [4] amounted to 0.93; in assay [5] it was 1.54. For the same compound, the MFC in assay [4] and in assay [5] was more than 0.233 uM/ml throughout. Besides, the inhibition entry in assay [6], in assay [7], in [8], in [9], in assay [10] and in assay [11] was “inactive” throughout. The inhibition entry in assay [12], in [13], in assay [14], in assay [15], in [16] and in assay [17] was “inactive” in each case. In addition, the inhibition result in assay [18], in assay [19] and in assay [20] was “inactive” each time.

Turning to `O=C(/C=C/c1ccccc1)N/N=C/c1ccccc1Cl`, the figures for the MBC in assay [1], in assay [2] and in [3] were 0.176 uM/ml, 0.088 uM/ml and more than 0.176 uM/ml, respectively. Also, the MFC in assay [4] and in [5] was more than 0.176 uM/ml throughout. Also, the “-logMIC” value in assay [5] amounted to 1.76. Besides, the inhibition entry in assay [6], in [7], in assay [8], in assay [9], in assay [10] and in [11] was “inactive” throughout. The inhibition entry in assay [12], in [13], in assay [14], in assay [15], in assay [16] and in assay [17] was “inactive” throughout. The inhibition entry in assay [18], in assay [19] and in [20] was “inactive” throughout.

`CCCCCCCCCCCC(=O)N/N=C/c1ccccc1`: the figures for the MBC in [1], in [2] and in assay [3] were more than 0.166 uM/ml, more than 0.166 uM/ml and 0.041 uM/ml, respectively. Further, the MFC in assay [4] and in assay [5] was more than 0.166 uM/ml throughout. Moreover, the “-logMIC” value in [5] was found to be 1.21. For the same compound, the inhibition entry in assay [6], in assay [7], in [8], in assay [9], in assay [10] and in assay [11] was “inactive” throughout. Besides, the inhibition entry in assay [12], in assay [13], in assay [14], in [15], in assay [16] and in [17] was “inactive” in each case. In addition, the inhibition result in [18], in assay [19] and in assay [20] was “inactive” each time.

Regarding `CCCCCCCCCCCCCCCC(=O)N/N=C/c1ccccc1`, the MBC is listed as more than 0.139 uM/ml in [1], 0.139 uM/ml in assay [2] and more than 0.139 uM/ml in assay [3]. The MFC in assay [4] and in [5] was more than 0.139 uM/ml each time. The “-logMIC” value in assay [5] came out at 0.86. Further, the inhibition entry in assay [6], in [7], in assay [8], in [9], in [10] and in assay [11] was “inactive” in each case. Moreover, the inhibition entry in assay [12], in assay [13], in assay [14], in assay [15], in assay [16] and in assay [17] was “inactive” throughout. The inhibition result in [18], in [19] and in assay [20] was “inactive” throughout.

As for `Cc1cccc(C(=O)N/N=C/c2ccccc2)c1`, the MBC in [1] is more than 0.21 uM/ml; in [2] it was 0.052 uM/ml; in [3], more than 0.21 uM/ml. The MFC in assay [4] and in assay [5] was more than 0.21 uM/ml each time. Besides, the “-logMIC” value in assay [5] turned out to be 1.58. For the same compound, the inhibition result in assay [6], in [7], in [8], in assay [9], in assay [10] and in assay [11] was “inactive” each time. Moreover, the inhibition result in [12], in [13], in assay [14], in assay [15], in assay [16] and in assay [17] was “inactive” each time. For the same compound, the inhibition result in [18], in assay [19] and in [20] was “inactive” throughout.
